{"source": "paper PMC4862586", "about": "(The New England journal of medicine, 2015)", "key": {"CLL": {"test_system": "CLL", "conditions": "cited from earlier work"}, "Itk": {"molecular_target": "T1, Itk (Homo sapiens, UniProt Q08881)", "T1 sequence (Q08881 1-620)": "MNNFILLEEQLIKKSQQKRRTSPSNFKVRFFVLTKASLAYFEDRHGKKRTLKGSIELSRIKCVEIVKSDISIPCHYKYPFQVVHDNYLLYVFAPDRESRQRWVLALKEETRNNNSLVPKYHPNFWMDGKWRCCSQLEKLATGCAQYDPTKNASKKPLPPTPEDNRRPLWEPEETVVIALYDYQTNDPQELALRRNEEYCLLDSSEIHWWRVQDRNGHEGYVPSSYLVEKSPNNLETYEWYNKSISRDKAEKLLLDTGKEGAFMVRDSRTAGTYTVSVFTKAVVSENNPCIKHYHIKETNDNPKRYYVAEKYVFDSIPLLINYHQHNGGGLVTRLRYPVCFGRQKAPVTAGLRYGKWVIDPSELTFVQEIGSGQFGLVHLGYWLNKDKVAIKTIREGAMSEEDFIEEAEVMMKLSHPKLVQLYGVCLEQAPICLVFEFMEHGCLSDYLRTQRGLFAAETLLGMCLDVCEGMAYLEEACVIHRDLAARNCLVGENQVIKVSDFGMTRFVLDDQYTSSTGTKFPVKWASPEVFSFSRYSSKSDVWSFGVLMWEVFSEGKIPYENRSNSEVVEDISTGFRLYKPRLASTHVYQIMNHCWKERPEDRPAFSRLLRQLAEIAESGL", "experiment": "Itk inhibition", "format": "cell-based"}, "[1]": {"test_system": "patients with relapsed CLL", "experiment": "Phase 1–2 multicenter study: safety, adverse events", "format": "in vivo"}, "relapsed CLL": {"test_system": "relapsed CLL", "experiment": "Phase 1–2 multicenter study: clinical response", "format": "in vivo, human", "conditions": "for Resolution of B symptoms: 16 patients with B symptoms at baseline"}, "phosphorylated Btk": {"test_system": "phosphorylated Btk", "experiment": "Phosphorylation of Btk by intracellular flow cytometry", "format": "in vivo, human", "conditions": "respective time points across all cohorts", "how_it_was_run": "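Patients with relapsed CLL received oral drug continuously at 100, 175, 250 or 400 mg once daily (dose escalation) or 100 mg twice daily (phase 2 expansion). Phosphorylated Btk in blood samples was measured by intracellular flow cytometry.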"}, "[2]": {"experiment": "Pharmacokinetics in patients, cycle 1, non-compartmental analysis", "format": "in vivo", "conditions": "human, po"}, "primary CLL cells": {"test_system": "primary CLL cells", "experiment": "B-cell receptor signaling in primary CLL cells", "format": "cell-based, human"}, "natural killer cells": {"test_system": "natural killer cells", "format": "cell-based, human", "conditions": "obinutuzumab-coated CLL cells"}, "[3]": {"experiment": "Serum immunoglobulins and immune cell numbers over time in patients", "format": "in vivo"}, "EGFR": {"test_system": "EGFR", "experiment": "EGFR signaling", "format": "cell-based"}, "[4]": {"test_system": "naturally occurring canine B-cell lymphomas", "conditions": "cited from earlier work"}, "[5]": {"test_system": "pro-inflammatory cytokines", "experiment": "Pro-inflammatory cytokine levels in patients", "format": "in vivo, human", "conditions": "from baseline to day 28 of treatment", "how_it_was_run": "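Patients with relapsed CLL were dosed orally and continuously at 100–400 mg once daily or 100 mg twice daily. Change in serum cytokines from baseline was tested by Wilcoxon signed-rank. Only patients with baseline and every follow-up value were included, and there was no multiplicity adjustment.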"}, "platelet aggregation": {"test_system": "platelet aggregation", "experiment": "Platelet aggregation derived from blood of patients", "format": "in vivo, human", "conditions": "blood of patients receiving the drug"}, "[6]": {"conditions": "all patients, median follow-up 14.3 months"}}}
{"smiles": "C=CC(=O)Nc1cccc(Nc2nc(Nc3ccc(OCCOC)cc3)ncc2F)c1", "note": "[CC-292]", "values": [{"measurement": "Clinical results", "setting": "CLL; CLL", "value": "inferior clinical results compared with ibrutinib"}, {"measurement": "Tolerability", "setting": "CLL; human, in vivo", "value": "well tolerated"}]}
{"smiles": "CC#CC(=O)N1CCC[C@H]1c1nc(-c2ccc(C(=O)Nc3ccccn3)cc2)c2c(N)nccn12", "note": "[acalabrutinib, Acalabrutinib]", "values": [{"measurement": "Itk inhibition", "setting": "Itk", "value": "lack of Itk inhibition"}, {"measurement": "Grade 5 event of pneumonia", "setting": "[1]; N=61", "value": "† The all-grade column includes one patient with a Grade 5 event of pneumonia."}, {"measurement": "Adverse event Arthralgia, All Grades", "setting": "[1]; human, in vivo", "value": "10 (16) number of patients (percent)"}, {"measurement": "Adverse event Arthralgia, Grades 1–2", "setting": "[1]; human, in vivo", "value": "9 (15) number of patients (percent)"}, {"measurement": "Adverse event Arthralgia, Grades 3–4", "setting": "[1]; human, in vivo", "value": "1 (2) number of patients (percent)"}, {"measurement": "Adverse event Contusion, All Grades", "setting": "[1]; human, in vivo", "value": "11 (18) number of patients (percent)"}, {"measurement": "Adverse event Contusion, Grades 1–2", "setting": "[1]; human, in vivo", "value": "11 (18) number of patients (percent)"}, {"measurement": "Adverse event Contusion, Grades 3–4", "setting": "[1]; human, in vivo", "value": "0 (0) number of patients (percent)"}, {"measurement": "Adverse event Decreased weight, All Grades", "setting": "[1]; human, in vivo", "value": "10 (16) number of patients (percent)"}, {"measurement": "Adverse event Decreased weight, Grades 1–2", "setting": "[1]; human, in vivo", "value": "10 (16) number of patients (percent)"}, {"measurement": "Adverse event Decreased weight, Grades 3–4", "setting": "[1]; human, in vivo", "value": "0 (0) number of patients (percent)"}, {"measurement": "Adverse event Diarrhea, All Grades", "setting": "[1]; human, in vivo", "value": "24 (39) number of patients (percent)"}, {"measurement": "Adverse event Diarrhea, Grades 1–2", "setting": "[1]; human, in vivo", "value": "23 (38) number of patients (percent)"}, {"measurement": "Adverse event Diarrhea, Grades 3–4", "setting": "[1]; human, in vivo", "value": "1 (2) number of patients (percent)"}, {"measurement": "Adverse event Fatigue, All Grades", "setting": "[1]; human, in vivo", "value": "13 (21) number of patients (percent)"}, {"measurement": "Adverse event Fatigue, Grades 1–2", "setting": "[1]; human, in vivo", "value": "11 (18) number of patients (percent)"}, {"measurement": "Adverse event Fatigue, Grades 3–4", "setting": "[1]; human, in vivo", "value": "2 (3) number of patients (percent)"}, {"measurement": "Adverse event Headache, All Grades", "setting": "[1]; human, in vivo", "value": "26 (43) number of patients (percent)"}, {"measurement": "Adverse event Headache, Grades 1–2", "setting": "[1]; human, in vivo", "value": "26 (43) number of patients (percent)"}, {"measurement": "Adverse event Headache, Grades 3–4", "setting": "[1]; human, in vivo", "value": "0 (0) number of patients (percent)"}, {"measurement": "Adverse event Hypertension, All Grades", "setting": "[1]; human, in vivo", "value": "12 (20) number of patients (percent)"}, {"measurement": "Adverse event Hypertension, Grades 1–2", "setting": "[1]; human, in vivo", "value": "8 (13) number of patients (percent)"}, {"measurement": "Adverse event Hypertension, Grades 3–4", "setting": "[1]; human, in vivo", "value": "4 (7) number of patients (percent)"}, {"measurement": "Adverse event Increased weight, All Grades", "setting": "[1]; human, in vivo", "value": "16 (26) number of patients (percent)"}, {"measurement": "Adverse event Increased weight, Grades 1–2", "setting": "[1]; human, in vivo", "value": "15 (25) number of patients (percent)"}, {"measurement": "Adverse event Increased weight, Grades 3–4", "setting": "[1]; human, in vivo", "value": "1 (2) number of patients (percent)"}, {"measurement": "Adverse event Nausea, All Grades", "setting": "[1]; human, in vivo", "value": "12 (20) number of patients (percent)"}, {"measurement": "Adverse event Nausea, Grades 1–2", "setting": "[1]; human, in vivo", "value": "12 (20) number of patients (percent)"}, {"measurement": "Adverse event Nausea, Grades 3–4", "setting": "[1]; human, in vivo", "value": "0 (0) number of patients (percent)"}, {"measurement": "Adverse event Peripheral edema, All Grades", "setting": "[1]; human, in vivo", "value": "13 (21) number of patients (percent)"}, {"measurement": "Adverse event Peripheral edema, Grades 1–2", "setting": "[1]; human, in vivo", "value": "13 (21) number of patients (percent)"}, {"measurement": "Adverse event Peripheral edema, Grades 3–4", "setting": "[1]; human, in vivo", "value": "0 (0) number of patients (percent)"}, {"measurement": "Adverse event Petechiae, All Grades", "setting": "[1]; human, in vivo", "value": "10 (16) number of patients (percent)"}, {"measurement": "Adverse event Petechiae, Grades 1–2", "setting": "[1]; human, in vivo", "value": "10 (16) number of patients (percent)"}, {"measurement": "Adverse event Petechiae, Grades 3–4", "setting": "[1]; human, in vivo", "value": "0 (0) number of patients (percent)"}, {"measurement": "Adverse event Pyrexia, All Grades", "setting": "[1]; human, in vivo", "value": "14 (23) number of patients (percent)"}, {"measurement": "Adverse event Pyrexia, Grades 1–2", "setting": "[1]; human, in vivo", "value": "12 (20) number of patients (percent)"}, {"measurement": "Adverse event Pyrexia, Grades 3–4", "setting": "[1]; human, in vivo", "value": "2 (3) number of patients (percent)"}, {"measurement": "Adverse event Upper respiratory tract infection, All Grades", "setting": "[1]; human, in vivo", "value": "14 (23) number of patients (percent)"}, {"measurement": "Adverse event Upper respiratory tract infection, Grades 1–2", "setting": "[1]; human, in vivo", "value": "14 (23) number of patients (percent)"}, {"measurement": "Adverse event Upper respiratory tract infection, Grades 3–4", "setting": "[1]; human, in vivo", "value": "0 (0) number of patients (percent)"}, {"measurement": "Most common adverse events: diarrhea", "setting": "[1]; human, in vivo", "value": 39, "unit": "%"}, {"measurement": "Most common adverse events: headache", "setting": "[1]; human, in vivo", "value": 43, "unit": "%"}, {"measurement": "Most common adverse events: increased weight", "setting": "[1]; human, in vivo", "value": 26, "unit": "%"}, {"measurement": "Most common adverse events: pyrexia", "setting": "[1]; human, in vivo", "value": 23, "unit": "%"}, {"measurement": "Most common adverse events: upper respiratory tract infection", "setting": "[1]; human, in vivo", "value": 23, "unit": "%"}, {"measurement": "Dose-limiting toxicities", "setting": "[1]; in vivo", "value": "No dose-limiting toxicities"}, {"measurement": "Major hemorrhage or atrial fibrillation", "setting": "[1]; in vivo", "value": "No major hemorrhage or atrial fibrillation"}, {"measurement": "Severe diarrhea, rash, arthralgia/myalgia, bruising and bleeding events", "setting": "[1]; in vivo", "value": "rare"}, {"measurement": "Tolerability of long-term therapy", "setting": "[1]; in vivo", "value": "well tolerated"}, {"measurement": "Response rate", "setting": "relapsed CLL; 4 patients with prior idelalisib therapy", "value": 100, "unit": "%"}, {"measurement": "Resolution of B symptoms", "setting": "relapsed CLL; by cycle 4", "value": "88 % of patients"}, {"measurement": "Resolution of B symptoms", "setting": "relapsed CLL; by cycle 9", "value": "100 % of patients"}, {"measurement": "Response rate", "setting": "relapsed CLL; 18 patients with del(17)(p13.1)", "value": 100, "unit": "%"}, {"measurement": "Patients experiencing reduction in lymphadenopathy", "setting": "relapsed CLL; 59 of 60 patients", "value": 98, "unit": "%"}, {"measurement": "Progression-free survival events", "setting": "relapsed CLL; a death from pneumonia (13 months) and a single progression (16 months)", "value": 2, "unit": "events"}, {"measurement": "Best overall response rate (partial response and partial response with lymphocytosis)", "setting": "relapsed CLL; [6]", "value": 95, "unit": "%"}, {"measurement": "Partial response with lymphocytosis", "setting": "relapsed CLL; [6]", "value": 10, "unit": "%"}, {"measurement": "Stable disease", "setting": "relapsed CLL; [6]", "value": 5, "unit": "%"}, {"measurement": "Cases of Richter’s transformation", "setting": "relapsed CLL; median follow-up 14.3 months", "value": "No cases"}, {"measurement": "Improvements in hemoglobin levels, platelet count and absolute neutrophil count", "setting": "relapsed CLL; patients with baseline cytopenia", "value": "noted in the great majority of patients"}, {"measurement": "Phosphorylated Btk after treatment", "setting": "phosphorylated Btk", "value": "complete loss of phosphorylated Btk"}, {"measurement": "Absorption and elimination", "setting": "[2]; in vivo", "value": "rapidly absorbed and eliminated"}, {"measurement": "half-life", "setting": "[2]; plasma", "value": "~1", "unit": "h"}, {"measurement": "Inhibition of B-cell receptor signaling", "setting": "primary CLL cells", "value": "dose-dependent inhibition"}, {"measurement": "Inhibition of antibody-mediated killing by natural killer cells", "setting": "natural killer cells", "value": "does not inhibit"}, {"measurement": "Serum IgG, IgA and IgM over time", "setting": "[3]; excluding patients receiving intravenous immunoglobulin", "value": "did not demonstrate significant change"}, {"measurement": "T cell (CD4+, CD8+), natural killer cell and monocyte numbers over time", "setting": "[3]; human, in vivo", "value": "no clinically significant change"}, {"measurement": "Inhibition of EGFR signaling", "setting": "EGFR", "value": "does not inhibit"}, {"measurement": "Clinical responses", "setting": "[4]", "value": "objective clinical responses"}, {"measurement": "Pro-inflammatory cytokines", "setting": "[5]", "value": "decreased significantly"}, {"measurement": "Platelet aggregation", "setting": "platelet aggregation", "value": "not the former"}]}
